Assay results as given in ChEMBL document CHEMBL1154866, “Lanostane triterpenes from the fruiting bodies of Ganoderma lucidum and their inhibitory effects on adipocyte differentiation in 3T3-L1 Cells” (J Nat Prod, 2010).

Key:
3T3-L1 [1] = assay: Inhibition of adipocytes differentiation in mouse 3T3L1 cells assessed as lipid accumulation at 40 ug/ml after 8 days by Oil red O staining relative to control; type: functional; settings: 3T3-L1, 192 h
How it was run: (§1)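 Differentiation induced 2 days post-confluence with DEX, 0.5 mM IBMX and insulin in DMEM/10% FBS for 2 days, then DMEM/FBS/insulin refreshed every 2 days. Sample added every 2 days for 8 days (40 µg/mL, or 5–40 µg/mL series). Day 8: PBS wash, 4% formaldehyde fixation, oil red O 30 min, dye eluted with 2-propanol, A510 versus untreated control. Mean ± SD, n=3.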

3T3-L1 [2] = assay: Cytotoxicity against mouse 3T3L1 cells at 80 ug/ml after 2 days by MTT assay; type: cell-based; settings: 3t3-l1, 48 h
How it was run: (§2)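 3T3-L1 preadipocytes seeded at 1 × 10^4 cells/well in DMEM + 10% bovine calf serum, 37 °C, 5% CO2. After 24 h, vehicle or sample (10 to 80 µg/mL) added in serum-free DMEM. After a further 24 h, MTT added for 2 h. Formazan dissolved in DMSO, OD read at 570 nm.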

3T3-L1 [3] = assay: Cytotoxicity against mouse 3T3L1 cells at 40 ug/ml after 2 days by MTT assay; type: cell-based; settings: 3t3-l1, 48 h; how it was run: as §2
3T3-L1 [4] = assay: Inhibition of adipocytes differentiation in mouse 3T3L1 cells assessed as lipid accumulation at 5 to 40 ug/ml after 8 days by Oil red O staining relative to control; type: functional; how it was run: as §1
3T3-L1 [5] = assay: Inhibition of adipocytes differentiation in mouse 3T3L1 cells assessed as lipid accumulation after 8 days by Oil red O staining relative to control; type: functional, cell-based; how it was run: as §1
[6] = target: T1, Glycerol-3-phosphate dehydrogenase [NAD(+)], cytoplasmic (Mus musculus) (UniProt P13707); assay: Inhibition of GPDH in mouse 3T3L1 cells assessed as reduction of NADH oxidation rate at 40 ug/ml; type: cell-based; design: scale not given: the % may be the effect or the level left; settings: 3T3-L1
T1 sequence (whole entry): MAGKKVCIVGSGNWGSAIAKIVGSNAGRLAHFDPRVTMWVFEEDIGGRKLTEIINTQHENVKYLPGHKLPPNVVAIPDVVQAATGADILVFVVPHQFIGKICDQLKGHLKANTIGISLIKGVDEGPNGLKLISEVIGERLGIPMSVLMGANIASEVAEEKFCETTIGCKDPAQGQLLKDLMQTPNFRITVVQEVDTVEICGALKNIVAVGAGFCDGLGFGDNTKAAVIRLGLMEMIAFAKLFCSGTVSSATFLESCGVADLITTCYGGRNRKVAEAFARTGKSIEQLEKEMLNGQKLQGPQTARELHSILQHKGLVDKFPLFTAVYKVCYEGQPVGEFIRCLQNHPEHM
How it was run: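 Preadipocytes kept in DMEM/10% BCS; induced 2 days post-confluence with DEX, 0.5 mM IBMX and insulin in DMEM/10% FBS, then DMEM/FBS/insulin. Treated every 2 days (5–40 µg/mL) to day 8. Cells collected in extraction buffer and spun 12 000 rpm, 5 min, 4 °C. Supernatant A340 decline over 5 min gives NADH oxidation with dihydroxyacetone phosphate, as units per mg protein (Bradford). Mean ± SD, n=3.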

| Activity [6] [%] | Structure (SMILES) | inhibition at 40 µg/mL (3T3-L1 [1]) [%] | Activity (3T3-L1 [2]) | Activity (3T3-L1 [3]) | inhibition (INH) (3T3-L1 [4]) [%] | inhibition (3T3-L1 [5]) |
| --- | --- | --- | --- | --- | --- | --- |
| – | CCCCOC(=O)C(C)CC(=O)C[C@@H](C)[C@H]1C[C@H](O)[C@@]2(C)C3=C(C(=O)C[C@]12C)[C@@]1(C)CCC(=O)C(C)(C)[C@@H]1C[C@@H]3O (some centres undefined) [BUTYL GANODERATE A] | 22 | Toxic | Non-toxic | – | – |
| – | CCCCOC(=O)[C@H](C)CC(=O)C[C@@H](C)[C@H]1CC(=O)[C@@]2(C)C3=C(C(=O)C[C@]12C)[C@@]1(C)CC[C@H](O)C(C)(C)[C@@H]1C[C@@H]3O [BUTYL GANODERATE B] | 22 | – | Non-toxic | – | – |
| – | CCCCOC(=O)CC[C@@H](C)[C@H]1CC(=O)[C@@]2(C)C3=C(C(=O)C[C@]12C)[C@@]1(C)CCC(=O)C(C)(C)[C@@H]1C[C@@H]3O [BUTYL LUCIDENATE A] | 22 | Toxic | Non-toxic | – | – |
| > 80 | CCCCOC(=O)CC[C@@H](C)[C@H]1CC(=O)[C@@]2(C)C3=C(C(=O)C[C@]12C)[C@@]1(C)CC[C@H](O)C(C)(C)[C@@H]1C[C@@H]3O [BUTYL LUCIDENATE N] | 56 | – | Non-toxic | 56 | Dose-dependent effect |
| – | C[C@H](CC(=O)C[C@@H](C)[C@H]1C[C@H](O)[C@@]2(C)C3=C(C(=O)C[C@]12C)[C@@]1(C)CCC(=O)C(C)(C)[C@@H]1C[C@@H]3O)C(=O)O [GANODERIC ACID A] | 22 | – | Non-toxic | – | – |
| – | CC(CC(=O)C[C@@H](C)[C@H]1CC(=O)[C@@]2(C)C3=C(C(=O)C[C@]12C)[C@@]1(C)CC[C@H](O)C(C)(C)[C@@H]1C[C@@H]3O)C(=O)O (some centres undefined) [GANODERIC ACID B] | 22 | – | Non-toxic | – | – |
| – | C[C@H](CC(=O)C[C@@H](C)[C@H]1CC(=O)[C@@]2(C)C3=C(C(=O)C[C@]12C)[C@@]1(C)CCC(=O)C(C)(C)[C@@H]1CC3=O)C(=O)O [GANODERIC ACID E] | 22 | – | Non-toxic | – | – |
| – | CC(CC(=O)C[C@@H](C)[C@H]1C[C@H](O)[C@@]2(C)C3=C(C(=O)C[C@]12C)[C@@]1(C)CCC(=O)C(C)(C)[C@@H]1CC3)C(=O)O (some centres undefined) [GANOLUCIDIC ACID A] | 22 | Toxic | Non-toxic | – | – |
| – | C[C@H](CCC(=O)O)[C@H]1CC(=O)[C@@]2(C)C3=C(C(=O)C[C@]12C)[C@@]1(C)CC[C@H](O)C(C)(C)[C@@H]1C[C@@H]3O [LUCIDENIC ACID N] | 22 | – | Non-toxic | – | – |
| – | COC(=O)C(C)CC(=O)C[C@@H](C)[C@H]1C[C@H](O)[C@@]2(C)C3=C(C(=O)C[C@]12C)[C@@]1(C)CCC(=O)C(C)(C)[C@@H]1C[C@@H]3O (some centres undefined) [METHYL GANODERATE A] | 22 | Toxic | Non-toxic | – | – |
| – | COC(=O)C(C)CC(=O)C[C@@H](C)[C@H]1CC(=O)[C@@]2(C)C3=C(C(=O)C[C@]12C)[C@@]1(C)CC[C@H](O)C(C)(C)[C@@H]1C[C@@H]3O (some centres undefined) [METHYL GANODERATE B] | 22 | – | Non-toxic | – | – |
| – | COC(=O)C(C)CC(=O)C[C@@H](C)[C@H]1CC(=O)[C@@]2(C)C3=C(C(=O)C[C@]12C)[C@@]1(C)CCC(=O)C(C)(C)[C@@H]1C[C@@H]3O (some centres undefined) [METHYL GANODERATE D] | 22 | – | Non-toxic | – | – |
| – | COC(=O)C(C)CC(=O)C[C@@H](C)[C@H]1CC(=O)[C@@]2(C)C3=C(C(=O)C[C@]12C)[C@@]1(C)CCC(=O)C(C)(C)[C@@H]1CC3=O (some centres undefined) [METHYL GANODERATE E] | 22 | – | Non-toxic | – | – |
| – | COC(=O)C(C)CC(=O)C[C@@H](C)[C@H]1CC(=O)[C@@]2(C)C3=C(C(=O)[C@@H](OC(C)=O)[C@]12C)[C@@]1(C)CC[C@H](O)C(C)(C)[C@@H]1CC3=O (some centres undefined) [METHYL GANODERATE H] | 22 | – | Non-toxic | – | – |
| – | COC(=O)CC[C@@H](C)[C@H]1CC(=O)[C@@]2(C)C3=C(C(=O)C[C@]12C)[C@@]1(C)CCC(=O)C(C)(C)[C@@H]1C[C@@H]3O [METHYL LUCIDENATE A] | 22 | Toxic | Non-toxic | – | – |
| – | COC(=O)CC[C@@H](C)[C@H]1CC(=O)[C@@]2(C)C3=C(C(=O)[C@@H](OC(C)=O)[C@]12C)[C@@]1(C)CC[C@H](O)C(C)(C)[C@@H]1CC3=O [METHYL LUCIDENATE E2] | 22 | – | Non-toxic | – | – |
| – | COC(=O)CC[C@@H](C)[C@H]1CC(=O)[C@@]2(C)C3=C(C(=O)C[C@]12C)[C@@]1(C)CCC(=O)C(C)(C)[C@@H]1CC3=O [METHYL LUCIDENATE F] | 22 | – | Non-toxic | – | – |
| – | COC(=O)CC[C@@H](C)[C@H]1CC(=O)[C@@]2(C)C3=C(C(=O)[C@@H](OC(C)=O)[C@]12C)[C@@]1(C)CC[C@H](O)C(C)(C)[C@@H]1C[C@@H]3O [METHYL LUCIDENATE P] | 22 | – | Non-toxic | – | – |
